Source: ChEMBL document CHEMBL3120124, “Lead optimization of HMBA to develop potent HEXIM1 inducers” (Bioorg Med Chem Lett, 2014)

Assays:
[1] = molecular target: T1, Protein HEXIM1 (Homo sapiens) (UniProt O94992); assay: Induction of HEXIM1 protein expression in human LNCAP cells at 500 uM after 24 hrs by Western blotting analysis relative to control; assay type: cell-based
T1 sequence (whole entry): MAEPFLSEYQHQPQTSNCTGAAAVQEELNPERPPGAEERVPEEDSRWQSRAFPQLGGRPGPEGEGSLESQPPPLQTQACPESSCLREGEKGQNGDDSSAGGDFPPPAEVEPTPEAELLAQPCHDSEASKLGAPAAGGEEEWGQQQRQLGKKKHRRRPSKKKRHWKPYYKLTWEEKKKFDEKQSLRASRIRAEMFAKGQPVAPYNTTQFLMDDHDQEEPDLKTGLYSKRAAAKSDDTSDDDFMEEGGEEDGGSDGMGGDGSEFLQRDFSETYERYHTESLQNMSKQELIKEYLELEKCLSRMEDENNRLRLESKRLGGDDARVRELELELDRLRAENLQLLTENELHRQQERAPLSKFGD
In short: (§1)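 LNCaP prostate cancer cells were treated for 24 h with vehicle, HMBA (5 mM; positive control) or analog at 500 μM, and selected analogs also at 100 μM. HEXIM1 was assessed by Western blot of cell extracts using a HEXIM1 antibody, with β-actin as loading control. Band intensities were quantified by densitometry. Representative of three independent experiments.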

[2] = system: LNCaP; assay: Cytotoxicity against human LNCAP cells assessed as change in cell morphology at 500 uM; assay type: cell-based
[3] = Solubility of the compound in water; assay type: physicochemical
In short: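 Aqueous solubility was judged by the absence of precipitation in LNCaP cell culture medium at 100 μM.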

[4] = molecular target: T1, Protein HEXIM1 (Homo sapiens); assay: Induction of HEXIM1 protein expression in human LNCAP cells at 100 uM after 24 hrs by Western blotting analysis relative to control; assay type: cell-based; in short: as §1
[5] = molecular target: T1, Protein HEXIM1 (Homo sapiens); assay: Induction of HEXIM1 protein expression in human LNCAP cells after 24 hrs by Western blotting analysis; assay type: cell-based
[6] = molecular target: T1, Protein HEXIM1 (Homo sapiens); assay: Induction of HEXIM1 protein expression in human LNCAP cells at 0.1 mM after 24 hrs by Western blotting analysis relative to control; assay type: cell-based
[7] = molecular target: T1, Protein HEXIM1 (Homo sapiens); assay: Induction of HEXIM1 protein expression in human LNCAP cells at 0.5 mM after 24 hrs by Western blotting analysis relative to control; assay type: cell-based; in short: as §1
[8] = molecular target: T1, Protein HEXIM1 (Homo sapiens); assay: Induction of HEXIM1 protein expression in human LNCAP cells at 0.05 mM after 24 hrs by Western blotting analysis relative to control; assay type: cell-based
[9] = molecular target: T1, Protein HEXIM1 (Homo sapiens); assay: Induction of HEXIM1 protein expression in human LNCAP cells at 1 mM after 24 hrs by Western blotting analysis relative to control; assay type: cell-based
[10] = molecular target: T1, Protein HEXIM1 (Homo sapiens); assay: Induction of HEXIM1 protein expression in human LNCAP cells at 5 mM after 24 hrs by Western blotting analysis relative to control; assay type: cell-based

Row | Structure (SMILES) | fold change (FC) [1] | solubility [3] [µM] | fold change (FC) [4] | also measured
1 | COc1ccc(C(=O)NCCCCCCNC(C)=O)cc1 | 1.93 | – | – | Activity [2]: Toxic
2 | CC(=O)NCCCCCCNC(=O)c1ccc(Cl)c([N+](=O)[O-])c1 | 0.08 | – | – | –
3 | COc1ccc(CC(=O)NCCCCCCNC(C)=O)cc1 | 2.8 | > 100 | 1.16 | fold change (FC) [6]: 12.6; fold change (FC) [7]: 26.6; Activity [5]: Dose-dependent effect; fold change (FC) [8]: 1.72
4 | CC(=O)N(C)CC1CCC(CN(C)C(C)=O)CC1 (configuration not stated) | 1.38 | – | – | –
5 | CC(=O)NCc1ccc(CNC(C)=O)cc1 | 0.4 | – | – | –
6 | CC(=O)N(C)Cc1ccc(CN(C)C(C)=O)cc1 | 2.2 | > 100 | 3.8 | –
7 | CS(=O)(=O)NCCCNS(C)(=O)=O | 4.45 | > 100 | 0.21 | –
8 | O=C(NCCCCCCNC(=O)c1ccccc1)c1ccccc1 | 0.46 | – | – | –
9 | CC(=O)NCCCCCCNC(C)=O | – | – | – | fold change (FC) [7]: 8.15; fold change (FC) [9]: 23.6; fold change (FC) [10]: 2.21
10 | CN(Cc1ccc(CN(C)S(C)(=O)=O)cc1)S(C)(=O)=O | 1.39 | > 100 | 2 | –
11 | CN(CCCCCCN(C)S(C)(=O)=O)S(C)(=O)=O | 0.97 | > 100 | 1.55 | –
12 | CN(C1CCC(N(C)S(C)(=O)=O)CC1)S(C)(=O)=O (configuration not stated) | 1.27 | > 100 | 1.22 | –
13 | CC(=O)N(C)CCCN(C)C(C)=O | 0.44 | – | – | –
14 | CS(=O)(=O)NCCCCCCNS(C)(=O)=O | 0.31 | – | – | –
15 | CS(=O)(=O)NCC1CCC(CNS(C)(=O)=O)CC1 (configuration not stated) | 1.24 | – | – | –
16 | CC(=O)N(C)CCCCCCN(C)C(C)=O | 0.25 | – | – | –
17 | CN(CCCN(C)S(C)(=O)=O)S(C)(=O)=O | 2.86 | > 100 | 0.67 | –
18 | CC(=O)NC1CCC(NC(C)=O)CC1 (configuration not stated) | 1.88 | > 100 | 0.06 | –

Further lines, with some results ahead:

Row | fold change (FC) [1] | solubility [3] [µM] | fold change (FC) [4] | Structure (SMILES) | also measured
19 | 0.16 | – | – | CS(=O)(=O)NCc1ccc(CNS(C)(=O)=O)cc1 | –
20 | 3.09 | > 100 | 0.43 | CC(=O)N(C)C1CCC(N(C)C(C)=O)CC1 (configuration not stated) | –
21 | 4.45 | > 100 | 1.34 | CCC(=O)NCCCCCCNC(=O)CC | Activity [5]: Dose-dependent effect
22 | 0.12 | – | – | CC(=O)NCCCCCNC(C)=O | –
23 | 3.09 | > 100 | 0.41 | CN(CC1CCC(CN(C)S(C)(=O)=O)CC1)S(C)(=O)=O (configuration not stated) | –
24 | 0.22 | – | – | CS(=O)(=O)NCCCCCNS(C)(=O)=O | –
25 | 2.14 | – | – | CC(=O)NCC1CCC(CNC(C)=O)CC1 (configuration not stated) | Activity [2]: Toxic
26 | 0.05 | – | – | CC(=O)N(C)CCCCCN(C)C(C)=O | –
27 | 0.05 | – | – | CN(CCCCCN(C)S(C)(=O)=O)S(C)(=O)=O | –
28 | 0.67 | – | – | CS(=O)(=O)NC1CCC(NS(C)(=O)=O)CC1 (configuration not stated) | –
29 | 1.07 | > 100 | 0.61 | CC(=O)NCCCCCCNC(=O)Oc1ccc(-c2ccccc2)cc1 | –
30 | 0.68 | – | – | CC(=O)NCCCNC(C)=O | –
31 | 4.89 | > 100 | 1.23 | CCCC(=O)NCCCCCCNC(=O)CCC | Activity [5]: Dose-dependent effect
